For assay [1], the system named is Klebsiella pneumoniae. The assay is described as follows: Antimicrobial activity against Klebsiella pneumoniae 52145. The class given is functional.
In assay [2] the test system is Klebsiella pneumoniae. In words: Antimicrobial activity against Klebsiella pneumoniae 52145 at 100 ug/disk by disk diffusion method. The class given is functional, organism-based. The gist of the method: (§1)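 Disk diffusion with SDS at 100 µg per disk.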
For assay [3], the system named is Klebsiella pneumoniae. The assay is described as follows: Antimicrobial activity against Klebsiella pneumoniae 52OmpA2 at 100 ug/disk by disk diffusion method. The class given is functional, organism-based. The gist of the method:
as §1
For orientation: A growth-free zone around the sample is the usual read-out of agar diffusion tests.

For assay [4], the system named is Klebsiella pneumoniae. In words: Antimicrobial activity against Klebsiella pneumoniae 52OmpA2 at 80 ug/disk by disk diffusion method. The format is functional. The conditions noted are these: 52OmpA2, read-out: IZ. An outline of the steps: (§2)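 Disk diffusion with novobiocin at 80 µg per disk. The diffusion halo was measured in cm and reported as mean ± error, with groups compared by P value.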

In assay [5] the test system is Klebsiella pneumoniae. In words: Antimicrobial activity against Klebsiella pneumoniae 52OmpA2Com. The format is functional.
The test system of assay [6] is Klebsiella pneumoniae. In words: Antimicrobial activity against Klebsiella pneumoniae 52OmpA2 assessed as decrease in bacterial survival after 1 hr. The class given is functional, organism-based. An outline of the steps:
(§3)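 Bacterial survival assay: cells were exposed to polymyxin B or protamine for 1 h, or to HNP-1 at a fixed 20 µg/ml for 3 h, and surviving bacteria were then counted. Polymyxin B curves are the mean ± SD of six samples from three independently grown batches. HNP-1 data are the mean ± SD of three experiments, each run in duplicate. Strains were compared by two-tailed t test.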

Assay [7] has as its system Klebsiella pneumoniae. The assay is described as follows: Antimicrobial activity against Klebsiella pneumoniae 52145 assessed as decrease in bacterial survival after 1 hr. The format is functional, organism-based. An outline of the steps: as §3
Assay [8] relates to Klebsiella pneumoniae. In words: Antimicrobial activity against Klebsiella pneumoniae 52OmpA2Com assessed as decrease in bacterial survival after 1 hr. The class given is functional, organism-based. The gist of the method: as §3
The test system of assay [9] is Klebsiella pneumoniae. In words: Antimicrobial activity against wcaK2-deficient Klebsiella pneumoniae 52OmpA2 assessed as decrease in bacterial survival. The class given is functional, organism-based. The gist of the method:
as §3

For assay [10], the system named is Klebsiella pneumoniae. In words: Antimicrobial activity against wcaK2-deficient Klebsiella pneumoniae 52145 assessed as decrease in bacterial survival. The format is functional, organism-based. The gist of the method:
as §3

Assay [11] concerns Klebsiella pneumoniae. The assay is described as follows: Antimicrobial activity against Klebsiella pneumoniae 52145 by Etest. The format is functional, organism-based.
Assay [12] has as its system Klebsiella pneumoniae. In words: Antimicrobial activity against Klebsiella pneumoniae 52OmpA2Com by Etest. The format is functional, organism-based.
Assay [13] concerns Klebsiella pneumoniae. The assay is described as follows: Antimicrobial activity against Klebsiella pneumoniae 52OmpA2 by Etest. The format is functional, organism-based.
The test system of assay [14] is Klebsiella pneumoniae. In words: Antimicrobial activity against Klebsiella pneumoniae 52145 at 80 ug/disk by disk diffusion method. The class given is functional, organism-based. An outline of the steps: as §2
The subject of assay [15] is Klebsiella pneumoniae. The assay is described as follows: Antimicrobial activity against Klebsiella pneumoniae 52145 assessed as induction of bacterial wall damage by propidium iodide staining-based fluorescence spectroscopy. The format is functional, organism-based.
The test system of assay [16] is Klebsiella pneumoniae. The assay is described as follows: Antimicrobial activity against Klebsiella pneumoniae 52OmpA2 assessed as induction of bacterial wall damage by propidium iodide staining-based fluorescence spectroscopy. The class given is functional, organism-based.
Assay [17] has as its system Klebsiella pneumoniae. The assay is described as follows: Binding affinity to Klebsiella pneumoniae 52145 outer membrane assessed as amount of peptide bound at 16 ug/ml after 30 mins. The gist of the method: (§4)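 Bacteria were incubated with the peptide for 30 min, and the amount of peptide bound was then determined, expressed in µg/ml. Strains were compared by two-tailed t test.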

For assay [18], the system named is Klebsiella pneumoniae. In words: Binding affinity to Klebsiella pneumoniae 52OmpA2 outer membrane assessed as amount of peptide bound at 16 ug/ml after 30 mins. An outline of the steps:
as §4

Assay [19] relates to Klebsiella pneumoniae. The assay is described as follows: Binding affinity to wcaK2-deficient Klebsiella pneumoniae 52145 lipopolysaccharide assessed as amount of peptide bound at 16 ug/ml after 30 mins. The gist of the method:
(§5)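 LPS was purified from capsule (CPS) mutants to avoid copurifying capsule. LPS at 50 µg/ml was incubated with polymyxin B at 16 µg/ml for 30 min, and the bound peptide was measured in µg/ml.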

Assay [20] relates to Klebsiella pneumoniae. In words: Binding affinity to wcaK2-deficient Klebsiella pneumoniae 52OmpA2 lipopolysaccharide assessed as amount of peptide bound at 16 ug/ml after 30 mins. The gist of the method: as §5
For assay [21], the system named is Klebsiella pneumoniae. The assay is described as follows: Antimicrobial activity against Klebsiella pneumoniae 52OmpAK36 harboring OmpA K36 mutant gene assessed as decrease in bacterial survival after 1 hr by coomassie blue staining. The class given is functional, organism-based.
In assay [22] the test system is Klebsiella pneumoniae. In words: Antimicrobial activity against Klebsiella pneumoniae 52145 assessed as decrease in bacterial survival at 1 ug/ml pre-exposed for 1 hr during growth phase. The format is functional, organism-based. An outline of the steps:
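Cells were pretreated during growth with polymyxin B (final 1 µg/ml, 1 h), washed, and then tested for polymyxin B susceptibility by the same survival assay, alongside untreated cells. Values are the mean ± SD of six samples from three independently grown batches. Pretreated and untreated cells were compared by two-tailed t test.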

Here are results for seven molecules from ChEMBL document CHEMBL1629613, “Klebsiella pneumoniae OmpA confers resistance to antimicrobial peptides” (2009).

What is called MIC is the smallest concentration in the dilution series that meets the test's criterion for growth inhibition. A high value points to a need for much substance.

Values after ≈ are worked out from the molar mass of the structure shown. Active and inactive are the calls of the source.

`CC1(C)S[C@@H]2[C@H](NC(=O)[C@H](N)c3ccc(O)cc3)C(=O)N2[C@H]1C(=O)O` [AMOXICILLIN] gave an MIC in the assay with Klebsiella pneumoniae [1] of 2 µg/mL (≈ 5.47 µM).
Consider `CO/N=C(\C(=O)N[C@@H]1C(=O)N2C(C(=O)O)=C(COC(C)=O)CS[C@H]12)c1csc(N)n1` [CEFOTAXIME], for which the MIC in the assay with Klebsiella pneumoniae [1] came out at 0.05 µg/mL (≈ 0.11 µM).
`O=C(O)c1cn(C2CC2)c2cc(N3CCNCC3)c(F)cc2c1=O` [CIPROFLOXACIN] returned an MIC against Klebsiella pneumoniae [1] of 0.05 µg/mL (≈ 0.151 µM).
`C[C@@H](O)[C@H]1C(=O)N2C(C(=O)O)=C(SCCNC=N)C[C@H]12` [IMIPENEM ANHYDROUS] had an MIC against Klebsiella pneumoniae [1] of 0.05 µg/mL (≈ 0.167 µM).
On to `CO[C@@H]1[C@@H](OC(N)=O)[C@@H](O)[C@H](Oc2ccc3c(O)c(NC(=O)c4ccc(O)c(CC=C(C)C)c4)c(=O)oc3c2C)OC1(C)C` [NOVOBIOCIN], for which the outcome with Klebsiella pneumoniae [2] and in the assay on Klebsiella pneumoniae [3] was inactive. Further, the zone of inhibition at 80 µg/disc in the assay on Klebsiella pneumoniae [4] came out at 8.5 mm.
In the case of GENTAMICIN, the MIC with Klebsiella pneumoniae [1] and with Klebsiella pneumoniae [5] was 0.15 µg/mL in each case.
Consider POLYMYXIN B, for which the inhibition result in the assay on Klebsiella pneumoniae [6], with Klebsiella pneumoniae [9] and with Klebsiella pneumoniae [10] was “Active” in each case. The result in the assay on Klebsiella pneumoniae [7], with Klebsiella pneumoniae [15], with Klebsiella pneumoniae [16] and with Klebsiella pneumoniae [22] was inactive. For the same molecule, the result with Klebsiella pneumoniae [8] was Active. For the same molecule, the MIC with Klebsiella pneumoniae [11] was 0.75 µg/mL; against Klebsiella pneumoniae [12], 0.75 µg/mL; in the assay on Klebsiella pneumoniae [13], 0.31 µg/mL. The same molecule gave an inhibition zone (IZ) in the assay with Klebsiella pneumoniae [14] of 9 mm. For the same molecule, the Activity in the assay on Klebsiella pneumoniae [17] amounted to 7.4 µg/mL; in the assay with Klebsiella pneumoniae [18], 8.1 µg/mL; in the assay on Klebsiella pneumoniae [19], 4.8 µg/mL; in the assay with Klebsiella pneumoniae [20], 4.4 µg/mL. In the assay with Klebsiella pneumoniae [21], the inhibition entry is “inactive”.
